Activity calls are given as the source filed them. The rule behind the calls is not given here.

One may read the IC50 as the point on the concentration scale where inhibition reaches its midpoint. By Ki is commonly meant the dissociation constant of the complex between target and ligand, obtained from inhibition or displacement. A word on the inhibition: it is the relative decrease from the control value, in per cent.

In data set [1] the target is T1, Cholinesterase (Equus caballus, UniProt P81908). Nature of the data set: (§1) Inhibition of equine serum BChE using […] chloride as substrate preincubated for 15 mins followed by substrate addition and measured after 15 mins under dark condition by Ellman's method. The procedure, abridged:
(§2)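 Modified Ellman assay. Equine serum BChE (51.732 mU) was preincubated 15 min at 25 °C with test compound (dissolved in methanol) in 100 mM sodium phosphate buffer, pH 8.0. Butyrylthiocholine chloride (0.5 mM) was added for 15 min in the dark, then DTNB (0.5 mM) was added. Absorbance was read at 412 nm and mean IC50 values were derived.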
A general note: Ellman's reagent forms a yellow product with free thiols.

The target of data set [2] is T1, Cholinesterase. Nature of the data set: Uncompetitive inhibition of equine serum BChE using varying levels of […] chloride as substrate by Lineweaver-Burk plot analysis.
Data set [3] addresses Acetylcholinesterase (Electrophorus electricus) (UniProt O42275). Nature of the data set: Inhibition of electric eel AChE using acetylthiocholine iodide as substrate preincubated for 15 mins followed by substrate addition and measured after 15 mins under dark condition by Ellman's method. The essentials: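 Modified Ellman assay. Electric eel AChE (0.002 mU) was preincubated 15 min at 25 °C with test compound (dissolved in methanol) in 100 mM sodium phosphate buffer, pH 8.0. Acetylthiocholine iodide (0.5 mM) and DTNB were added. After 15 min in the dark, absorbance was read at 412 nm.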

The target of data set [4] is Cholinesterase (Equus caballus) (UniProt P81908). The experiment in a line: Inhibition of equine serum BChE using […] chloride as substrate preincubated for 15 mins followed by substrate addition and measured after 15 mins under dark condition by Ellman's method relative to control. The arrangement: concentration or dose not given beside the values. The procedure, abridged: as §2
Cholinesterase (Equus caballus), sequence (P81908 whole entry): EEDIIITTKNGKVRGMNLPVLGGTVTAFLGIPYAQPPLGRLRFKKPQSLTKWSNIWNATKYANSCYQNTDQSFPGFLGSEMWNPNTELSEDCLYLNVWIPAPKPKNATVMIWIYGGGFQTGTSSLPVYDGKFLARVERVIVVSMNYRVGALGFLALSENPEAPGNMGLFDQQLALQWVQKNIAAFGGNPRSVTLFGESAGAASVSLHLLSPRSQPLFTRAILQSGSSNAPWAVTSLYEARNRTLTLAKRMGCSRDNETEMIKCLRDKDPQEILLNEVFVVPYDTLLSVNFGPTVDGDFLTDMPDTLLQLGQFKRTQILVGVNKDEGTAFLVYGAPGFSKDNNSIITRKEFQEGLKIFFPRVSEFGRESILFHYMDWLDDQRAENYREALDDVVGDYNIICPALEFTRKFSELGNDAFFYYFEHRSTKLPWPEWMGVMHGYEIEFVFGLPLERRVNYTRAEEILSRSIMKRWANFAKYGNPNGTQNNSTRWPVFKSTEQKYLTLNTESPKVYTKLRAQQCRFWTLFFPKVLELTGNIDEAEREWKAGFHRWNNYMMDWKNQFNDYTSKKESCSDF

Data set [5] concerns NIH3T3. The experiment in a line: Cytotoxicity against mouse 3T3 cells at 1 to 30 uM measured after 48 hrs by MTT assay relative to control. Particulars: nih3t3, 48 h. It is filed as cell-based. The essentials:
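MTT colorimetric read-out. Cells seeded at 3x10^5 in 100 µL medium and left 24 h to attach. Medium then replaced with fresh medium plus test compound (1 to 30 µM). Incubated 48 h at 37 °C, 5% CO2, 90% humidity. MTT added, 4 h incubation. Formazan dissolved in DMSO, absorbance read at 540 nm. IC50 values calculated.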

Data set [6] addresses T1, Cholinesterase. The experiment in a line: Mixed inhibition of equine serum BChE using varying levels of […] chloride as substrate by Lineweaver-Burk plot analysis. The procedure, abridged: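 Kinetics for BChE in the Ellman format with varied substrate. Inhibition mode was assigned from Lineweaver-Burk plots, secondary replots (slope vs inhibitor concentration) and Dixon plots. Apparent Km and Vmax were determined.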

The target of data set [7] is Cholinesterase (Equus caballus) (UniProt P81908). The experiment in a line: Potency index, ratio of donepezil IC50 to test compound IC50 for equine serum BChE.
Data set [8] has the same target. The description is as §1. The procedure, abridged: as §2
Data set [9] has as its system NIH3T3. Nature of the data set: Cytotoxicity against mouse 3T3 cells measured after 48 hrs by MTT assay relative to control. It is filed as cell-based. Particulars: nih3t3, 48 h. The essentials: (§3)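 Cells seeded at 3x10^5 per well in medium and allowed to attach. After 24 h the medium was replaced with fresh medium plus test compound (1 to 30 µM). Plates were held 48 h at 37 °C, 5% CO2, 90% humidity. MTT was added for 4 h, formazan dissolved in DMSO, and absorbance read at 540 nm. IC50 values were calculated.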
Background: Tetrazolium dyes change colour on reduction, which living cells bring about.

Data set [10] relates to NIH3T3. The experiment in a line: Cytotoxicity against mouse 3T3 cells measured after 48 hrs by MTT assay. It counts as cell-based. Particulars: NIH3T3, 48 h. The procedure, abridged: as §3

T1 sequence (P81908 whole entry): as above
Acetylcholinesterase (Electrophorus electricus), sequence (O42275 24-633 limits assumed): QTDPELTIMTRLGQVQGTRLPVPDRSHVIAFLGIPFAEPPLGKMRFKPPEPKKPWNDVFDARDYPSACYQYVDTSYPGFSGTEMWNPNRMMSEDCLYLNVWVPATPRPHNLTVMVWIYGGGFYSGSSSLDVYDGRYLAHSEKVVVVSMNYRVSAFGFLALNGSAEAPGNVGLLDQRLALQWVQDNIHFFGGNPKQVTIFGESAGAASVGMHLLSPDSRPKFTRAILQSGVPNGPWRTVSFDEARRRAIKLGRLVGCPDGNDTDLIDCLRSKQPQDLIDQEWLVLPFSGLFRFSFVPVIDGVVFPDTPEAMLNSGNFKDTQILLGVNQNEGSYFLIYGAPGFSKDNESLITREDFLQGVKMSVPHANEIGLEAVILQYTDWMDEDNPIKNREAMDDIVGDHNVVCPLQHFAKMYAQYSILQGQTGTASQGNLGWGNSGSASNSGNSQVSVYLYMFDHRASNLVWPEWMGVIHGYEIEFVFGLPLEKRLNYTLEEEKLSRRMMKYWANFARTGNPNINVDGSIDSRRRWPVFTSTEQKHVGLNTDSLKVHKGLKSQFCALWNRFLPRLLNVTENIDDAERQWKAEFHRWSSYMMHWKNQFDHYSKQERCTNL

Take `O=C(Nc1c(Cl)cccc1Cl)c1c(F)cccc1F`: the IC50 in data set [1] amounted to 12.6 µM. The molecule also registered a Ki in data set [2] of 5.6 µM. The inhibition entry in [3] is “inactive”. Moreover, the inhibition in [4] was 70.6%. Also, the Activity in data set [5] was 34%.

As to `O=C(Nc1c(Cl)cccc1Cl)c1ccccc1Br`, it took 1.1 µM to reach half-maximal inhibition in [1] (IC50). In data set [2], this molecule gave a Ki of 2.4 µM. The inhibition result in data set [3] is “inactive”. Besides, the inhibition in data set [4] is 88%. In data set [5], this molecule registered an Activity of 41%.

For the molecule `O=C(Nc1c(Cl)cccc1Cl)c1ccc(F)cc1`, the IC50 in data set [1] worked out at 16.1 µM. Further, in data set [6], the affinity corresponds to a Ki of 9.9 µM. In addition, in data set [3], the inhibition entry was “inactive”. Further, in data set [4], the inhibition is 86.5%. Further, the Activity in data set [5] is reported as 29%.

As to `O=C(Nc1c(Cl)cccc1Cl)c1ccc(Br)cc1`, the IC50 in data set [1] amounted to 0.8 µM. In [6], this molecule yielded an inhibition constant Ki of 2.6 µM. Moreover, in data set [3], the inhibition entry was “inactive”. Also, the inhibition in [4] came to 84%. The molecule further displayed an Activity in [5] of 49%.

As for `O=C(Nc1c(Cl)cccc1Cl)c1ccccc1`, the IC50 in data set [1] amounted to 1.3 µM. The molecule further gave a Ki in data set [6] of 4.4 µM. Further, the inhibition entry in data set [3] was “inactive”. For the same molecule, the inhibition in [4] worked out at 100%. The molecule also displayed an Activity in data set [5] of 33%. Also, the Ratio IC50 in [7] stood at 10.

In turn, `O=C(Nc1c(Cl)cccc1Cl)c1ccc(F)cc1F` yielded an IC50 in data set [1] of 18.7 µM. Further, the Ki in data set [2] was 27.6 µM. In [3], the inhibition result was “inactive”. In data set [4], the inhibition was 80.7%. In addition, in data set [5], the Activity is 34%.

Turning to `CCOc1ccccc1C(=O)Nc1c(Cl)cccc1Cl`, the IC50 in data set [1] stood at 6 µM. For the same molecule, the inhibition entry in data set [3] was “inactive”. For the same molecule, the inhibition in data set [4] amounted to 112%. Also, the Activity in data set [5] came out at 15%.

`COc1cccc(C(=O)Nc2c(Cl)cccc2Cl)c1`: the IC50 in data set [1] came out at 5.5 µM. Further, in data set [6], the Ki was determined as 13 µM. In addition, the inhibition entry in [3] is “inactive”. Further, the inhibition in data set [4] is 95.2%. For the same molecule, in data set [5], the Activity is recorded as 14.8%.

For the molecule `O=C(Nc1c(Cl)cccc1Cl)c1cccc([N+](=O)[O-])c1`, the inhibition result in data set [8] and in data set [3] was “inactive” in each case. The molecule also yielded an Activity in [5] of 41%.

In the case of `Cc1ccc(C(=O)Nc2c(Cl)cccc2Cl)cc1[N+](=O)[O-]`, the half-maximal inhibitory concentration (IC50) in [1] was 165 µM. Besides, the inhibition entry in [3] was “inactive”. Moreover, the inhibition in data set [4] amounted to 69.1%. Moreover, the Activity in data set [5] is reported as 40%.

Molecule `C[C@@H]1C[C@@H]([C@H](O)CC2CC(=O)NC(=O)C2)C(=O)[C@@H](C)C1` [CYCLOHEXIMIDE] yielded an Activity in data set [9] of 95%. This molecule displayed an IC50 in data set [10] of 0.8 µM.

On to `COc1ccc(C(=O)Nc2c(Cl)cccc2Cl)cc1`, for which the midpoint of inhibition in data set [1], the IC50, lay at 11.3 µM. The molecule further displayed a Ki in data set [6] of 18 µM. In addition, the inhibition entry in data set [3] is “inactive”. Besides, in data set [4], the inhibition was found to be 90.7%. For the same molecule, the Activity in [5] is on record as 32%.

The molecule `COc1cc(C(=O)Nc2c(Cl)cccc2Cl)cc(OC)c1OC` showed an IC50 in [1] of 20.8 µM. In data set [2], this molecule gave a Ki of 23.5 µM. For the same molecule, the inhibition result in data set [3] was “inactive”. Besides, the inhibition in [4] is 69.2%. Also, in [5], the Activity is listed as 48%.

(Values after ChEMBL document CHEMBL4346761, “Microwave-Assisted Organic Synthesis, structure-activity relationship, kinetics and molecular docking studies of non-cytotoxic benzamide derivatives as selective butyrylcholinesterase inhibitors” (Bioorg Med Chem, 2019).)
